Several values for one entry are separate records, joined by “and”; a condition that tells them apart may be missing. Identical values can stand only once.
Tests used:
[1] = Metal chelation study by UV spectrophotometer; assay type: physicochemical; details: for chelation of Fe^3+ (in words): UV spectra 200 to 600 nm
How it was run: (§1)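 UV spectra from 200 to 600 nm at 37 °C. Test compound and metal salt (FeCl3, CuCl2, ZnSO4·H2O or AlCl3·6H2O) are combined at 100 μM each and incubated at 37 °C for 30 min. Compound-alone spectra use water in place of metal. Read-outs are % change in absorbance, (+) for decrease and (−) for increase, plus band shift.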

[2] = Antioxidant assay, ORAC-FL method; details: compound and Trolox at 8 μM, 37 °C, three independent experiments
How it was run: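 ORAC-FL in 75 mM phosphate buffer, 200 μL total: test compound, Trolox (both 8 μM) or buffer blank with 150 nM fluorescein solution, kept dark at 37 °C for 30 min. Then 12 mM AAPH solution is added and fluorescence (ex 485/em 535 nm) read every 1 min for 15 min. Net AUC vs blank is expressed as Trolox equivalents (Trolox = 1). Triplicates; three independent experiments, mean ± SEM.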

[3] = biological target: AChE from electric eel (EeAChE) (Electrophorus electricus, UniProt O42275); experiment: In vitro AChE inhibition, modified Ellman's method; assay type: biochemical; details: for IC50: EeAChE IC50 ± SEM, mean of three independent experiments; for inhibition at 156 µM / inhibition at 312 µM / inhibition at 625 µM / inhibition at 1250 µM / inhibition at 2500 µM / inhibition at 5000 µM / inhibition at 10000 µM: read-out: % of AChE inhibition; for AChE inhibitory activity (in words): up to 10 mM
Sequence of AChE from electric eel (EeAChE) (O42275 24-633): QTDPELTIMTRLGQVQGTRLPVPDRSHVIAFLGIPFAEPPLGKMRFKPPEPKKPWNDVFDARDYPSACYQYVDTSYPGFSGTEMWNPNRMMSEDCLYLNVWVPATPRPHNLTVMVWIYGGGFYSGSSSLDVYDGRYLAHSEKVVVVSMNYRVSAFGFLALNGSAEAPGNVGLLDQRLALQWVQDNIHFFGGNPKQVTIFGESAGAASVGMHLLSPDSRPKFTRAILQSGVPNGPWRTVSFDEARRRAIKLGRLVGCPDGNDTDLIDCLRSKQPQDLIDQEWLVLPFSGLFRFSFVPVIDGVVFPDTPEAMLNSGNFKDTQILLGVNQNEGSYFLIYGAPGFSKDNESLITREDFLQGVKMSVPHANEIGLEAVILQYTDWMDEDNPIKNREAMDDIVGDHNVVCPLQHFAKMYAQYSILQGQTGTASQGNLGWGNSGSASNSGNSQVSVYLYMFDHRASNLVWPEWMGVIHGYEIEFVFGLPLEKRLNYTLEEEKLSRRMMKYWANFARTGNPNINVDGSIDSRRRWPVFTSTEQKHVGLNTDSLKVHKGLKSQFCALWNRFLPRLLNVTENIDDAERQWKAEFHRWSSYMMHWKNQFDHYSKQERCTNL

[4] = Metal chelation study by UV spectrophotometer; assay type: physicochemical; details: for chelation of Al^3+ (in words): UV spectra 200 to 600 nm
How it was run: as §1

[5] = Stoichiometric study of Fe^3+–5i complex; assay type: physicochemical; details: Fe^3+ 0–100 μM, 5i 100 μM; at 239 nm and 327 nm as printed
How it was run: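 UV titration at 37 °C: 100 μM test compound in a cuvette receives 20 μL aliquots of 1 mM FeCl3, raising Fe3+ in 10 μM steps to a final 10–100 μM. Spectra are recorded after each addition. A Job's plot is built from band absorbances, and the mole fraction is obtained by extrapolation.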

[6] = Metal chelation study, selectivity towards essential metals; assay type: physicochemical; details: UV spectra
How it was run: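 KCl, NaCl, CaSO4 or […] solutions are mixed with test compound at 100 μM each ligand and metal, incubated at 37 °C for 30 min, and scanned by UV from 200 to 600 nm, with compound-alone spectra taken in water. For the affinity check, Fe3+, Zn2+, Cu2+, Ca2+, Mg2+, Na+ and K+ are mixed at equal concentrations with test compound at 100 μM.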

[7] = Affinity study of 5i towards Fe^3+ in metal pool; assay type: physicochemical; details: Zn^2+, Cu^2+, Ca^2+, Mg^2+, Na^+ and K^+ and 5i, 100 μM each

Row | Compound | ORAC index ± SEM [2] | IC50 [3] | inhibition at 156 µM [3] | inhibition at 312 µM [3] | inhibition at 625 µM [3] | inhibition at 1250 µM [3] | inhibition at 2500 µM [3] | inhibition at 5000 µM [3] | inhibition at 10000 µM [3] | other results
1 | Cc1cccc(Cn2cc(COCc3cnc(C)c(O)c3CO)nn2)c1 [Compound 5c, 4-(Hydroxymethyl)-2-methyl-5-(((1-(3-methylbenzyl)-1H-1,2,3-triazol-4-yl)methoxy)methyl)pyridin-3-ol] | 2.0164 Trolox equivalents | 1380 µM | 22.5% | 26.9% | 39.1% | 53.8% | 64.1% | 73.4% | 81.9% | chelation of Fe^3+ (in words) [1]: chelated; chelation of Al^3+ (in words) [4]: chelated
2 | Cc1ncc(COCc2cn(Cc3ccccc3C(F)(F)F)nn2)c(CO)c1O [Compound 5q, 4-(Hydroxymethyl)-2-methyl-5-(((1-(2-(trifluoromethyl)benzyl)-1H-1,2,3-triazol-4-yl)methoxy)methyl)pyridin-3-ol] | 0.7168 Trolox equivalents | 1130 µM | 22.5% | 26.9% | 39.1% | 53.8% | 64.1% | 73.4% | 81.9% | chelation of Fe^3+ (in words) [1]: chelated; chelation of Al^3+ (in words) [4]: chelated
3 | Cc1ccc(Cn2cc(COCc3cnc(C)c(O)c3CO)nn2)cc1 [Compound 5b, 4-(Hydroxymethyl)-2-methyl-5-(((1-(4-methylbenzyl)-1H-1,2,3-triazol-4-yl)methoxy)methyl)pyridin-3-ol] | 1.8428 Trolox equivalents | 3380 µM |  |  |  |  |  |  |  | 
4 | Cc1ncc(COCc2cn(Cc3ccc(C(F)(F)F)cc3)nn2)c(CO)c1O [Compound 5o, 4-(Hydroxymethyl)-2-methyl-5-(((1-(4-(trifluoromethyl)benzyl)-1H-1,2,3-triazol-4-yl)methoxy)methyl)pyridin-3-ol] | 2.0758 Trolox equivalents | 6520 µM |  |  |  |  |  |  |  | 
5 | Cc1ncc(COCc2cn(Cc3cccc(F)c3)nn2)c(CO)c1O [Compound 5h, 5-(((1-(3-Fluorobenzyl)-1H-1,2,3-triazol-4-yl)methoxy)methyl)-4-(hydroxymethyl)-2-methylpyridin-3-ol] | 2.1015 Trolox equivalents | 1540 µM | 19% | 25.5% | 35.1% | 56.4% | 60.5% | 66.6% | 69% | 
6 | Cc1ncc(COCc2cn(Cc3ccccc3)nn2)c(CO)c1O [Compound 5a, 5-(((1-Benzyl-1H-1,2,3-triazol-4-yl)methoxy)methyl)-4-(hydroxymethyl)-2-methylpyridin-3-ol] | 1.0564 Trolox equivalents | > 10000 µM |  |  |  |  |  |  |  | AChE inhibitory activity (in words) [3]: inactive
7 | COc1cccc(Cn2cc(COCc3cnc(C)c(O)c3CO)nn2)c1 [Compound 5e, 4-(Hydroxymethyl)-5-(((1-(3-methoxybenzyl)-1H-1,2,3-triazol-4-yl)methoxy)methyl)-2-methylpyridin-3-ol] | 1.8862 Trolox equivalents | 4570 µM |  |  |  |  |  |  |  | 
8 | Cc1ncc(COCc2cn(Cc3cccc(Br)c3)nn2)c(CO)c1O [Compound 5n, 5-(((1-(3-Bromobenzyl)-1H-1,2,3-triazol-4-yl)methoxy)methyl)-4-(hydroxymethyl)-2-methylpyridin-3-ol] | 2.2079 Trolox equivalents | 1080 µM | 14.7% | 25.8% | 42% | 57.4% | 70.2% | 75.9% | 86.3% | 
9 | Cc1ncc(COCc2cn(Cc3ccc(Cl)c(Cl)c3)nn2)c(CO)c1O [Compound 5l, 5-(((1-(3,4-Dichlorobenzyl)-1H-1,2,3-triazol-4-yl)methoxy)methyl)-4-(hydroxymethyl)-2-methylpyridin-3-ol] | 1.9421 Trolox equivalents | 3380 µM |  |  |  |  |  |  |  | 
10 | COc1cc(Cn2cc(COCc3cnc(C)c(O)c3CO)nn2)cc(OC)c1 [Compound 5f, 5-(((1-(3,5-Dimethoxybenzyl)-1H-1,2,3-triazol-4-yl)methoxy)methyl)-4-(hydroxymethyl)-2-methylpyridin-3-ol] | 2.3425 Trolox equivalents | 2650 µM |  |  |  |  |  |  |  | 
11 | Cc1ncc(COCc2cn(Cc3ccc(Br)cc3)nn2)c(CO)c1O [Compound 5m, 5-(((1-(4-Bromobenzyl)-1H-1,2,3-triazol-4-yl)methoxy)methyl)-4-(hydroxymethyl)-2-methylpyridin-3-ol] | 1.215 Trolox equivalents | 3140 µM |  |  |  |  |  |  |  | 
12 | Cc1ncc(COCc2cn(Cc3ccc(Cl)cc3)nn2)c(CO)c1O [Compound 5j, 5-(((1-(4-Chlorobenzyl)-1H-1,2,3-triazol-4-yl)methoxy)methyl)-4-(hydroxymethyl)-2-methylpyridin-3-ol] | 1.9697 Trolox equivalents | 2720 µM |  |  |  |  |  |  |  | 
13 | Cc1ncc(CO)c(CO)c1O [Pyridoxine, reference compound] | 0.5249 Trolox equivalents |  |  |  |  |  |  |  |  | AChE inhibitory activity (in words) [3]: not an AChE inhibitor; AChE inhibitory activity (in words) ([3]; listed as pyridoxine): inactive
14 | Cc1ncc(COCc2cn(Cc3cccc(C(F)(F)F)c3)nn2)c(CO)c1O [Compound 5p, 4-(Hydroxymethyl)-2-methyl-5-(((1-(3-(trifluoromethyl)benzyl)-1H-1,2,3-triazol-4-yl)methoxy)methyl)pyridin-3-ol] | 0.8718 Trolox equivalents | 3650 µM |  |  |  |  |  |  |  | 
15 | Cc1ncc(COCc2cn(Cc3cc(F)cc(F)c3)nn2)c(CO)c1O [Compound 5i, 5-(((1-(3,5-Difluorobenzyl)-1H-1,2,3-triazol-4-yl)methoxy)methyl)-4-(hydroxymethyl)-2-methylpyridin-3-ol] | 1.21 ± 0.28 Trolox equivalents and 1.2138 Trolox equivalents | 1560 µM | 15% | 26.6% | 35.4% | 43% | 61.4% | 66.8% | 77.9% | chelation of Fe^3+ (in words) [1]: chelated; bathochromic shift with Fe^3+ ([1]; band at 292 nm): about 3 nm; mole fraction from Job's plot [5]: 0.5; chelation of Ca^2+, Mg^2+, Na^+ and K^+ (in words) [6]: did not chelate these metal ions at all; affinity towards Fe^3+ in the metal pool (in words) [7]: showed affinity towards Fe^3+ in the metal pool; chelation of Al^3+ (in words) [4]: chelated; increase in absorbance with Al^3+ ([4]; at 292 nm): 104%; bathochromic shift with Al^3+ ([4]; band at 292 nm): 4 nm
16 | Cc1ncc(COCc2cn(Cc3ccc(F)cc3)nn2)c(CO)c1O [Compound 5g, 5-(((1-(4-Fluorobenzyl)-1H-1,2,3-triazol-4-yl)methoxy)methyl)-4-(hydroxymethyl)-2-methylpyridin-3-ol] | 1.4489 Trolox equivalents | 6470 µM |  |  |  |  |  |  |  | 
17 | Cc1ccccc1Cn1cc(COCc2cnc(C)c(O)c2CO)nn1 [Compound 5d, 4-(Hydroxymethyl)-2-methyl-5-(((1-(2-methylbenzyl)-1H-1,2,3-triazol-4-yl)methoxy)methyl)pyridin-3-ol] | 1.9723 Trolox equivalents | 907 µM | 33.5% | 36.4% | 51.1% | 58.6% | 69.6% | 81.3% | 86% | 
18 | Cc1ncc(COCc2cn(Cc3cccc(Cl)c3)nn2)c(CO)c1O [Compound 5k, 5-(((1-(3-Chlorobenzyl)-1H-1,2,3-triazol-4-yl)methoxy)methyl)-4-(hydroxymethyl)-2-methylpyridin-3-ol] | 0.8358 Trolox equivalents | 2710 µM |  |  |  |  |  |  |  | 
19 | Cc1c(C)c2c(c(C)c1O)CCC(C)(C(=O)O)O2 (stereo not drawn) [Trolox, reference compound] | 1 Trolox equivalents |  |  |  |  |  |  |  |  | 

Source: article PMC9055346 (RSC Advances, 2020)
